# Molecular target: T1, Growth hormone secretagogue receptor type 1 (Homo sapiens, UniProt Q92847)
# Assay: Antagonist activity at human GHS receptor by inhibition of ghrelin-induced intracellular calcium flux in CHOK cells
# Format: functional, cell-based
# Settings: not given
# Outline: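 CHO-K cells stably expressing human GHS-R, grown in Ultra-CHO medium with 1% dialyzed FCS and 400 µg/mL G418, plated to confluency overnight. Loaded with Fluo-4 AM plus probenecid for 1-3 h in the dark at RT, then washed. On FLIPR (ex 488/em 520 nm), compound added first and read 3 min, then ghrelin added and read another 3 min. Duplicate or triplicate wells; sigmoidal fit for IC50.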
# T1 sequence (Q92847 whole entry): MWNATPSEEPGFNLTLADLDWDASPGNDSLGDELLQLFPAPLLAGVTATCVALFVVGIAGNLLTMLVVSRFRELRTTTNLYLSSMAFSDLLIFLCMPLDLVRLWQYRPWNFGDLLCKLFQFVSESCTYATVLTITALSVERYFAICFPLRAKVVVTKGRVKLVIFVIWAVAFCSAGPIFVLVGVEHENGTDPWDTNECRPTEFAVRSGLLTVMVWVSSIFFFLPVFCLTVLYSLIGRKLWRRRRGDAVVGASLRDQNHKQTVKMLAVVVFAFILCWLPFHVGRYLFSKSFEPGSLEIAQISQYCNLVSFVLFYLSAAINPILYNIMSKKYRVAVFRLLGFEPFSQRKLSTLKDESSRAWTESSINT
row,IC50 [nM],SMILES
1,11,CCc1nc(N)nc(N)c1-c1ccc(NCc2ccc(S(C)(=O)=O)cc2)c(Cl)c1
2,120,CCc1nc(N)nc(N)c1-c1ccc(CNc2ccc(S(C)(=O)=O)cc2)cc1
3,980,Nc1nc(N)c(-c2ccc(NCc3ccccc3)cc2)c(COCc2ccccc2)n1
4,700,CC(C)(C)CNc1ccc(-c2c(N)nc(N)nc2COCc2ccccc2)cc1
5,5.8,Nc1nc(N)c(-c2ccc(NCc3ccc([N+](=O)[O-])cc3)cc2)c(COCc2ccccc2)n1
6,220,CCc1nc(N)nc(N)c1-c1ccc(NCc2ccnc(Cl)c2)cc1
7,48,CS(=O)(=O)c1ccc(COc2ccc(-c3c(N)nc(N)nc3COCc3ccccc3)cc2)cc1
8,110,CCc1nc(N)nc(N)c1-c1ccc(NCc2ccc(C(C)=O)cc2)cc1
9,16,Nc1nc(N)c(-c2ccc(CNc3ccc([N+](=O)[O-])cc3)cc2)c(COCc2ccccc2)n1
10,790,CCc1nc(N)nc(N)c1-c1ccc(NCc2csc(Cl)c2)cc1
11,170,Nc1nc(N)c(-c2ccc(NCc3csc(Cl)c3)cc2)c(COCc2ccccc2)n1
12,45,CCc1nc(N)nc(N)c1-c1ccc(NCc2cc(F)c(S(C)(=O)=O)c(F)c2)cc1
13,7.2,CS(=O)(=O)c1ccc(CNc2ccc(-c3c(N)nc(N)nc3COCc3ccccc3)cc2)cc1
14,90,COc1ccc(CNc2ccc(-c3c(N)nc(N)nc3COCc3ccccc3)cc2)cc1
15,780,CCc1nc(N)nc(N)c1-c1ccc(NCc2ccc(C#N)cc2)cc1
16,780,Nc1nc(N)c(-c2ccc(NCc3cnc4ccccc4c3)cc2)c(COCc2ccccc2)n1
17,3150,CCc1nc(N)nc(N)c1-c1ccc(CNc2ccc(Cl)cc2)cc1
18,23,CCc1nc(N)nc(N)c1-c1ccc(NCc2ccc([N+](=O)[O-])cc2)cc1

# Test system: not listed separately
# Assay: AUC in Sprague-Dawley rat at 5 mg/kg, iv
# Format: ADME, organism-based, Plasma
# Design: dose 5 mg/kg, route intravenous
# Settings: Sprague-Dawley, plasma
# Outline: (§1)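 Rats dosed at 5 mg/kg: iv for AUC (µg·h/mL), clearance (L/h·kg) and Cmax (µg/mL); oral for bioavailability unless stated otherwise. Brain (µg/g) and plasma levels taken at 1 and 8 h. Mean of n = 3.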
row,AUC [ng·h/mL],SMILES
1,2700,CCc1nc(N)nc(N)c1-c1ccc(NCc2ccc(S(C)(=O)=O)cc2)c(Cl)c1
2,680,CCc1nc(N)nc(N)c1-c1ccc(NCc2ccc(C(C)=O)cc2)cc1
3,1600,CCc1nc(N)nc(N)c1-c1ccc(NCc2ccc([N+](=O)[O-])cc2)cc1

# Test system: not listed separately
# Assay: Plasma clearance in Sprague-Dawley rat at 5 mg/kg, iv
# Format: ADME, organism-based
# Design: dose 5 mg/kg, route intravenous
# Settings: not given
# Outline: as §1
row,clearance [mL/min/kg],SMILES
1,26.7,CCc1nc(N)nc(N)c1-c1ccc(NCc2ccc(S(C)(=O)=O)cc2)c(Cl)c1
2,61.7,CCc1nc(N)nc(N)c1-c1ccc(NCc2ccc(C(C)=O)cc2)cc1
3,43.3,CCc1nc(N)nc(N)c1-c1ccc(NCc2ccc([N+](=O)[O-])cc2)cc1

# Test system: not listed separately
# Assay: Half life in Sprague-Dawley rat at 5 mg/kg
# Format: ADME, organism-based
# Design: dose 5 mg/kg
# Settings: in vivo
# Outline: as §1
row,half-life [h],SMILES
1,8.7,CCc1nc(N)nc(N)c1-c1ccc(NCc2ccc(S(C)(=O)=O)cc2)c(Cl)c1
2,2.4,CCc1nc(N)nc(N)c1-c1ccc(NCc2ccc(C(C)=O)cc2)cc1
3,5.5,CCc1nc(N)nc(N)c1-c1ccc(NCc2ccc([N+](=O)[O-])cc2)cc1

# Test system: not listed separately
# Assay: Plasma concentration in Sprague-Dawley rat at 5 mg/kg after 1 hr
# Format: ADME, organism-based
# Design: dose 5 mg/kg
# Settings: not given
# Outline: as §1
row,concentration at 1 h [ng/mL],SMILES
1,1040,CCc1nc(N)nc(N)c1-c1ccc(NCc2ccc(S(C)(=O)=O)cc2)c(Cl)c1
2,120,CCc1nc(N)nc(N)c1-c1ccc(NCc2ccc(C(C)=O)cc2)cc1
3,270,CCc1nc(N)nc(N)c1-c1ccc(NCc2ccc([N+](=O)[O-])cc2)cc1

# Test system: not listed separately
# Assay: Oral bioavailability in Sprague-Dawley rat at 5 mg/kg
# Format: ADME, organism-based
# Settings: in vivo
# Outline: as §1
row,bioavailability [%],SMILES
1,78,CCc1nc(N)nc(N)c1-c1ccc(NCc2ccc(S(C)(=O)=O)cc2)c(Cl)c1
2,51,CCc1nc(N)nc(N)c1-c1ccc(NCc2ccc(C(C)=O)cc2)cc1
3,68,CCc1nc(N)nc(N)c1-c1ccc(NCc2ccc([N+](=O)[O-])cc2)cc1

# Molecular target: T1, Growth hormone secretagogue receptor type 1
# Assay: Displacement of [125I]ghrelin from human GHS receptor expressed in CHOK cells
# Format: cell-based
# Settings: not given
# Outline: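 Membranes from CHO-K cells expressing human ghrelin receptor, prepared by sonication and a 60000g spin. Filtered onto PEI-soaked GF/C, washed cold, scintillation counted; percent inhibition, sigmoidal fit for IC50.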
row,IC50 [nM],SMILES
1,4.2,CCc1nc(N)nc(N)c1-c1ccc(NCc2ccc(S(C)(=O)=O)cc2)c(Cl)c1
2,9.8,CCc1nc(N)nc(N)c1-c1ccc(CNc2ccc(S(C)(=O)=O)cc2)cc1
3,50,Nc1nc(N)c(-c2ccc(NCc3ccccc3)cc2)c(COCc2ccccc2)n1
4,67,CC(C)(C)CNc1ccc(-c2c(N)nc(N)nc2COCc2ccccc2)cc1
5,0.2,Nc1nc(N)c(-c2ccc(NCc3ccc([N+](=O)[O-])cc3)cc2)c(COCc2ccccc2)n1
6,110,CCc1nc(N)nc(N)c1-c1ccc(NCc2ccnc(Cl)c2)cc1
7,6.9,CS(=O)(=O)c1ccc(COc2ccc(-c3c(N)nc(N)nc3COCc3ccccc3)cc2)cc1
8,57,CCc1nc(N)nc(N)c1-c1ccc(NCc2ccc(C(C)=O)cc2)cc1
9,0.8,Nc1nc(N)c(-c2ccc(CNc3ccc([N+](=O)[O-])cc3)cc2)c(COCc2ccccc2)n1
10,290,CCc1nc(N)nc(N)c1-c1ccc(NCc2csc(Cl)c2)cc1
11,6.3,Nc1nc(N)c(-c2ccc(NCc3csc(Cl)c3)cc2)c(COCc2ccccc2)n1
12,2.4,CCc1nc(N)nc(N)c1-c1ccc(NCc2cc(F)c(S(C)(=O)=O)c(F)c2)cc1
13,7.7,COc1ccc(CNc2ccc(-c3c(N)nc(N)nc3COCc3ccccc3)cc2)cc1
14,160,CCc1nc(N)nc(N)c1-c1ccc(NCc2ccc(C#N)cc2)cc1
15,130,Nc1nc(N)c(-c2ccc(NCc3cnc4ccccc4c3)cc2)c(COCc2ccccc2)n1
16,300,CCc1nc(N)nc(N)c1-c1ccc(CNc2ccc(Cl)cc2)cc1
17,11,CCc1nc(N)nc(N)c1-c1ccc(NCc2ccc([N+](=O)[O-])cc2)cc1

# Test system: not listed separately
# Assay: Cmax in Sprague-Dawley rat at 5 mg/kg, iv
# Format: ADME, organism-based
# Design: dose 5 mg/kg, route intravenous
# Settings: in vivo
# Outline: as §1
row,Cmax [ng/mL],SMILES
1,160,CCc1nc(N)nc(N)c1-c1ccc(NCc2ccc(S(C)(=O)=O)cc2)c(Cl)c1
2,140,CCc1nc(N)nc(N)c1-c1ccc(NCc2ccc(C(C)=O)cc2)cc1
3,140,CCc1nc(N)nc(N)c1-c1ccc(NCc2ccc([N+](=O)[O-])cc2)cc1

# Test system: not listed separately
# Assay: Concentration in Sprague-Dawley rat brain at 5 mg/kg after 1 hr
# Format: ADME, organism-based
# Design: dose 5 mg/kg
# Settings: read-out: Ct
# Outline: as §1
row,concentration at 1 h [ng/g],SMILES
1,30,CCc1nc(N)nc(N)c1-c1ccc(NCc2ccc(S(C)(=O)=O)cc2)c(Cl)c1
2,420,CCc1nc(N)nc(N)c1-c1ccc(NCc2ccc(C(C)=O)cc2)cc1
3,530,CCc1nc(N)nc(N)c1-c1ccc(NCc2ccc([N+](=O)[O-])cc2)cc1
